In ChEMBL document CHEMBL1128687, “5-Methyl-6-phenyl-1,3,5,6-tetrahydro-3,6-methano-1,5-benzodiazocine-2,4-dione (BA 41899): representative of a novel class of purely calcium-sensitizing agents” (J Med Chem, 1995):
Each block holds one molecule with its values, some of them ahead of it. The source made the active and inactive calls. The calls are words filed in the database; no cut-off is given here.

What was measured:
[1] = species on record: Sus scrofa; experiment: Increase in isometric force of porcine myocardial skinned fibers at 30 uM; format: functional
[2] = species on record: Sus scrofa; experiment: Effect on porcine myocardial skinned fibers at 1-100 uM (ineffective); format: functional
[3] = species on record: Cavia porcellus; experiment: Positive inotropic effect, increased isometric tension on guinea pig heart; format: functional
Summary of the method: (§1)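 Left atria from urethane-anaesthetized guinea pigs in Krebs–Henseleit medium at 32 °C, electrically stimulated isometrically at 2.5 s⁻¹ (also 0.25 s⁻¹); compound applied at 1–100 μM after equilibration, exposure up to 60 min; twitch force recorded, EC50 as concentration giving half-maximal effect.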

[4] = species on record: Sus scrofa; experiment: Increased [Ca2+] activated force in porcine myocardial skinned fibers; format: functional; conditions: Myocardium
[5] = species on record: Sus scrofa; experiment: Maximal activation of porcine myocardial skinned fibers at 40 uM free [Ca2+] without compound; format: functional
[6] = species on record: Sus scrofa; experiment: Maximal activation of porcine myocardial skinned fibers at 40 uM [Ca2+] with 100 uM compound; format: functional
[7] = species on record: Sus scrofa; experiment: Increase in [Ca2+] activated force in porcine myocardial skinned fibers; format: functional, Myocardium
[8] = species on record: Sus scrofa; experiment: Reduced [Ca2+] activated force development on porcine skinned myocardial fibers at 100 uM; format: functional; set-up: scale not given: the % may be the effect or the level left
[9] = biological target: T1, Alpha-2A adrenergic receptor (Homo sapiens) (UniProt P08913); experiment: Effect against Alpha-2 adrenergic receptor using clonidine as ligand; No effect; conditions: Cavia porcellus
T1 sequence (whole entry): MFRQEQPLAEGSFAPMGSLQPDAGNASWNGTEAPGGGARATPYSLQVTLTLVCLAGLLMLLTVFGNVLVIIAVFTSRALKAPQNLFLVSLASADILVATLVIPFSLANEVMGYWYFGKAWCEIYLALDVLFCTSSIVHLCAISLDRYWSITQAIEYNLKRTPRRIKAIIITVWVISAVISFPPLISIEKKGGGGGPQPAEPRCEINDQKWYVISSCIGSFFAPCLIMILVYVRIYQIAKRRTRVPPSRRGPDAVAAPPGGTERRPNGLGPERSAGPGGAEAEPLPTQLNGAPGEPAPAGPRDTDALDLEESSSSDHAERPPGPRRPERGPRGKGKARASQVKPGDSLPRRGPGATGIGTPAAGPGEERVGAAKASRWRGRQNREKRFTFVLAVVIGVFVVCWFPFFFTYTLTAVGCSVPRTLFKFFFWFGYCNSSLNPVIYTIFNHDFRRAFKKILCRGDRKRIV

[10] = biological target: T2, Alpha-1A adrenergic receptor (Homo sapiens) (UniProt P35348); experiment: Effect against Alpha-1 adrenergic receptor using prazosin as ligand; No effect; conditions: Cavia porcellus
T2 sequence (whole entry): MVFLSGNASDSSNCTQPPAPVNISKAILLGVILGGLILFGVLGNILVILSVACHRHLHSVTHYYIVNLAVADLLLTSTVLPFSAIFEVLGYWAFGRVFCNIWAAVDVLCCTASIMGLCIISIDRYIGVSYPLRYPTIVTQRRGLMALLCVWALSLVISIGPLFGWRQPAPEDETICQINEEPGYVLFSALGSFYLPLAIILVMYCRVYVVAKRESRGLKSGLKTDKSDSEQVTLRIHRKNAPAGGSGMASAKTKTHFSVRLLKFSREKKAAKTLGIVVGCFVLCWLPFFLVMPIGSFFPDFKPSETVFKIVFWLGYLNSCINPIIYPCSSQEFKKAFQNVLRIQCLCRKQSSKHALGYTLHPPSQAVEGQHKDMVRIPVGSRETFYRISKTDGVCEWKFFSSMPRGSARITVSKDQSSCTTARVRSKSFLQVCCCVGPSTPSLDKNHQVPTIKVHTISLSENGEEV

[11] = biological target: Beta-1 adrenergic receptor (Cavia porcellus) (UniProt B0FL73); experiment: Effect against Beta-1 adrenergic receptor using dehydroalprenolol as ligand; No effect
Sequence of Beta-1 adrenergic receptor (Cavia porcellus) (B0FL73 1-467): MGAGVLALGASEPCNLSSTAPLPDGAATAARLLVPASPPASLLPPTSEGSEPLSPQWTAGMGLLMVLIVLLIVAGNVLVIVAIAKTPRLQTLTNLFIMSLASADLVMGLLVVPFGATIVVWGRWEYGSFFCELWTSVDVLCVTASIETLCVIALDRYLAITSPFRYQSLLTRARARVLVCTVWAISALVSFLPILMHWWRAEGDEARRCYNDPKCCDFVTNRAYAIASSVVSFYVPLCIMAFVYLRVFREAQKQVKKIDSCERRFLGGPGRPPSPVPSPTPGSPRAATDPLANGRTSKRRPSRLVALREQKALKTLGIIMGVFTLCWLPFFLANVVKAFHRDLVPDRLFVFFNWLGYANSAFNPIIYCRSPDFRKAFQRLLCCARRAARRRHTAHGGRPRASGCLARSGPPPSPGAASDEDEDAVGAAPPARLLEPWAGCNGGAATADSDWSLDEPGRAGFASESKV

[12] = species on record: Cavia porcellus; experiment: Inotropic effect at 100 uM; Loses most of its inotropic activity due to resting tension; format: functional; summary of the method: as §1
[13] = biological target: Histamine H1 receptor (Cavia porcellus) (UniProt P31389); experiment: Effect against histamine H1 receptor; No effect
Sequence of Histamine H1 receptor (Cavia porcellus) (P31389 whole entry): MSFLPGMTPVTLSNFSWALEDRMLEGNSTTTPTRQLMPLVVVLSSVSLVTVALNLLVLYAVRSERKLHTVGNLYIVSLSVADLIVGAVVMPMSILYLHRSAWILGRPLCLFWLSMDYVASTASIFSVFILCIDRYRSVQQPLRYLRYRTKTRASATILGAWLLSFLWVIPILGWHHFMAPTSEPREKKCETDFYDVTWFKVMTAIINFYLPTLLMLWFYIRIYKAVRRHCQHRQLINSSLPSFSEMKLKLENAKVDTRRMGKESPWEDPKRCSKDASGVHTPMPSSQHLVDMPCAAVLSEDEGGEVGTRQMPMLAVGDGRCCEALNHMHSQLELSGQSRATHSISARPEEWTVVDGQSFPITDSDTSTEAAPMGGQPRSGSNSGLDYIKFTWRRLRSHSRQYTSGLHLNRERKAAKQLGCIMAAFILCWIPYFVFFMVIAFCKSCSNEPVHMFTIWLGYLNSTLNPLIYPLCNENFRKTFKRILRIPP

[14] = species on record: Sus scrofa; experiment: Increased contractile response in skinned myocardial fibers in presence of 0.1-10 uM free [Ca2+]; format: functional; conditions: Myocardium
[15] = biological target: Phosphodiesterase 4 (Homo sapiens) (UniProt P27815+Q08499+Q07343+Q08493); experiment: Inhibition of Phosphodiesterase 4; format: protein assay; conditions: Cavia porcellus
[16] = species on record: Cavia porcellus; experiment: Activating effect on Sarcolemmal Ca+2 ATPase was determined
[17] = species on record: Cavia porcellus; experiment: Activating effect on Sarcolemmal Ca+2 channel uptake was determined; format: functional
[18] = species on record: Cavia porcellus; experiment: Inhibition of desmethoxyverapamil binding to Sarcolemmal Ca+2 channel (No effect)
[19] = biological target: GABA-A receptor; anion channel (Homo sapiens) (UniProt P14867+P47870+P18507+P28472+P48169+Q99928+Q9UN88+P34903+O00591+O14764+Q8N1C3+P18505+P78334+P47869+P31644+Q16445); experiment: Binding affinity against GABA-A benzodiazepine receptor using flunitrazepam; format: protein-complex assay; conditions: Cavia porcellus
[20] = species on record: Sus scrofa; experiment: Increased [Ca2+] activated force in porcine myocardial skinned fibers (Not effective); format: functional, Myocardium
[21] = species on record: Sus scrofa; experiment: Increase in [Ca2+] activated force in porcine myocardial skinned fibers (ineffective); format: functional; conditions: Myocardium
[22] = species on record: Cavia porcellus; experiment: Reduced spontaneous beating frequency at 1-100 uM in guinea pig heart; format: functional
Summary of the method: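 Right atria from urethane-anaesthetized guinea pigs, mounted isometrically in Krebs–Henseleit medium at 32 °C; spontaneous sinus-node beating rate recorded over 1–100 μM compound; EC50 taken as concentration giving half-maximal effect.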

[23] = species on record: Sus scrofa; experiment: Increased [Ca2+] activated force in porcine myocardial skinned fibers by racemic mixture; format: functional; conditions: Myocardium
[24] = species on record: Sus scrofa; experiment: Increase in isometric force in myocardial skinned fibres at 100 uM with free [Ca2+]; format: functional, Myocardium
[25] = species on record: Sus scrofa; experiment: Increase in isometric force of myocardial skinned fibres at 30 uM with free [Ca2+]; format: functional

Structure (SMILES): COc1ccc(C(=O)N2CCCc3cc(C4=NNC(=O)SC4C)ccc32)cc1OC (centres undefined)
Effect [1]: 400%

Structure (SMILES): CN1C(=O)C2(c3ccccc3)CC1C(=O)Nc1ccccc12 (centres undefined)
Effect [2]: inactive

Structure (SMILES): CN1C(=O)C2(c3ccccc3)CC1NC(=O)c1ccccc12 (centres undefined)
Effect [2]: inactive

Structure (SMILES): CN1C(=O)C2CC1(c1ccccc1)c1ccccc1C(=O)N2 (centres undefined)
Effect [2]: inactive

EC50 [3]: 8 µM | EC50 [4]: 10 µM | EC50 [5]: 3 µM | EC50 [6]: 0.3 µM
Structure (SMILES): CN1C(=O)C2CC1(c1ccccc1)c1ccccc1NC2=O (single isomer, unassigned; (+)) [listing 1 of 2 here]
Effect [3]: 40% | Effect [7]: 280% | Effect [8]: 17%

Effect [9]: inactive | Effect [10]: inactive | Effect [11]: inactive | Effect [13]: inactive | Effect [15]: inactive | Effect [16]: inactive | Effect [18]: inactive | Effect [19]: inactive
Structure (SMILES): CN1C(=O)C2CC1(c1ccccc1)c1ccccc1NC2=O (single isomer, unassigned; (+)) [listing 2 of 2 here]
Activity [12]: inactive | Effect [14]: Active | Effect [17]: inactive

EC50 [20]: Not Active
Structure (SMILES): CN1C(=O)C2CC1(c1ccccc1)c1ccccc1NC2=O (single isomer, unassigned; (-)) [listing 1 of 2 here]

Structure (SMILES): CN1C(=O)C2CC1(c1ccccc1)c1ccccc1NC2=O (single isomer, unassigned; (-)) [listing 2 of 2 here]
Effect [21]: inactive

EC50 ([3]; Cavia porcellus, Heart): 15 µM | EC50 [23]: 20 µM
Structure (SMILES): CN1C(=O)C2CC1(c1ccccc1)c1ccccc1NC2=O (stereo in doubt)
Reduction [22]: 55% | Effect [24]: 60% | Effect [25]: 60%
